ChEMBL document CHEMBL4359903, “1,2,4-Oxadiazole derivatives targeting EGFR and c-Met degradation in TKI resistant NSCLC” (Eur J Med Chem, 2019)
Activity calls are given as the source filed them. The rule behind the calls is not given here.

Experiments:
[1] = system: NCI-H1975; assay: Antiproliferative activity against human NCI-H1975 cells harbouring EGFR L858R/T790M double mutant assessed as reduction in cell viability incubated for 48 hrs by MTT assay; format: functional, cell-based; settings: NCI-H1975, 48 h
Method in brief: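 Cells seeded at 5000 per well in 10% FBS and left overnight, then exposed to agent or DMSO in 5% FBS for 48 h. MTT added for 1 h, dye dissolved in DMSO, absorbance read at 570 nm. Viability given as percent of vehicle control. At least three independent experiments, means ± SD.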

[2] = system: Epidermal growth factor receptor (Homo sapiens), P00533 [UNDEFINED MUTATION]; assay: Induction of EGFR E746-A750 deletion mutant degradation in human PC9 cells assessed as reduction in Akt phosphorylation at 0.4 to 0.8 uM incubated for 48 hrs by Western blot analysis; format: cell-based; settings: 0.2 to 0.6 uM, in the assay text read “0.2 to 0.6 uM” for “0.4 to 0.8 uM”
Method in brief: (§1)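 After 48 h treatment, cells were scraped and lysed in 1% SDS, 50 mM Tris-HCl pH 8.0, 10 mM EDTA with protease and phosphatase inhibitors. Lysates sonicated, protein measured by BCA, equal amounts run on SDS-PAGE and blotted to nitrocellulose. Primary antibodies (EGFR, c-Met, S473-Akt, Akt, GAPDH) used at 1:1000 overnight at 4 °C, HRP secondaries at 1:5000, ECL detection.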

[3] = Toxicity in athymic Nude-Foxn1nu BALB/c mouse xenografted with human NCI-H1975 cells harbouring EGFR L858R/T790M double mutant assessed as body weight loss at 50 to 150 mg/kg, po administered once daily via gavage for 20 days measured twice a week; format: organism-based; settings: in vivo, 480 h
Method in brief: (§2)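 Female Balb/c nude mice, 5 weeks old, injected subcutaneously in the right flank with 10^6 H1975 cells in 0.1 ml. Randomized at about 50 mm3, n = 8 per group. Gavaged once daily for 20 days with vehicle (10% DMSO/0.1% Tween 80/0.5% methylcellulose in sterile water) or 50 or 150 mg/kg. Calipers, V = width² × length × 0.52; volume and body weight twice weekly; Student's t-test.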

[4] = system: MDA-MB-231; assay: Antiproliferative activity against human MDA-MB-231 cells assessed as reduction in cell viability incubated for 72 hrs by MTT assay; format: functional, cell-based; settings: MDA-MB-231, 72 h
Method in brief: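 MTT viability assay after 72 h of drug exposure. Cells seeded at 5000 per well in 10% FBS and left overnight, then treated in 5% FBS. MTT added for 1 h, dye dissolved in DMSO, absorbance read at 570 nm. Viability given relative to vehicle-treated cells.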

[5] = system: NCI-H1975; assay: Antitumor activity against human NCI-H1975 cells harbouring EGFR L858R/T790M double mutant xenografted in athymic Nude-Foxn1nu BALB/c mouse assessed as reduction in EGFR expression in tumor lysates administered once daily via oral gavage for 20 days measured on day 20 by Western blot analysis; format: functional; settings: Neoplasm, Lysate
Method in brief: (§3)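 H1975 xenografts in nude mice gavaged daily for 20 days with vehicle, 50 or 150 mg/kg. At study end mice were killed by CO2, and tumor lysates from four representative tumors per group were immunoblotted for EGFR and c-Met. Band intensities quantified by densitometry.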

[6] = biological target: Hepatocyte growth factor receptor (Homo sapiens) (UniProt P08581); assay: Induction of c-MET degradation in human MDA-MB-231 cells assessed as reduction in c-Met expression incubated for 48 hrs by immunoblot analysis; format: cell-based; method in brief: as §1
Hepatocyte growth factor receptor (Homo sapiens), sequence (P08581 whole entry): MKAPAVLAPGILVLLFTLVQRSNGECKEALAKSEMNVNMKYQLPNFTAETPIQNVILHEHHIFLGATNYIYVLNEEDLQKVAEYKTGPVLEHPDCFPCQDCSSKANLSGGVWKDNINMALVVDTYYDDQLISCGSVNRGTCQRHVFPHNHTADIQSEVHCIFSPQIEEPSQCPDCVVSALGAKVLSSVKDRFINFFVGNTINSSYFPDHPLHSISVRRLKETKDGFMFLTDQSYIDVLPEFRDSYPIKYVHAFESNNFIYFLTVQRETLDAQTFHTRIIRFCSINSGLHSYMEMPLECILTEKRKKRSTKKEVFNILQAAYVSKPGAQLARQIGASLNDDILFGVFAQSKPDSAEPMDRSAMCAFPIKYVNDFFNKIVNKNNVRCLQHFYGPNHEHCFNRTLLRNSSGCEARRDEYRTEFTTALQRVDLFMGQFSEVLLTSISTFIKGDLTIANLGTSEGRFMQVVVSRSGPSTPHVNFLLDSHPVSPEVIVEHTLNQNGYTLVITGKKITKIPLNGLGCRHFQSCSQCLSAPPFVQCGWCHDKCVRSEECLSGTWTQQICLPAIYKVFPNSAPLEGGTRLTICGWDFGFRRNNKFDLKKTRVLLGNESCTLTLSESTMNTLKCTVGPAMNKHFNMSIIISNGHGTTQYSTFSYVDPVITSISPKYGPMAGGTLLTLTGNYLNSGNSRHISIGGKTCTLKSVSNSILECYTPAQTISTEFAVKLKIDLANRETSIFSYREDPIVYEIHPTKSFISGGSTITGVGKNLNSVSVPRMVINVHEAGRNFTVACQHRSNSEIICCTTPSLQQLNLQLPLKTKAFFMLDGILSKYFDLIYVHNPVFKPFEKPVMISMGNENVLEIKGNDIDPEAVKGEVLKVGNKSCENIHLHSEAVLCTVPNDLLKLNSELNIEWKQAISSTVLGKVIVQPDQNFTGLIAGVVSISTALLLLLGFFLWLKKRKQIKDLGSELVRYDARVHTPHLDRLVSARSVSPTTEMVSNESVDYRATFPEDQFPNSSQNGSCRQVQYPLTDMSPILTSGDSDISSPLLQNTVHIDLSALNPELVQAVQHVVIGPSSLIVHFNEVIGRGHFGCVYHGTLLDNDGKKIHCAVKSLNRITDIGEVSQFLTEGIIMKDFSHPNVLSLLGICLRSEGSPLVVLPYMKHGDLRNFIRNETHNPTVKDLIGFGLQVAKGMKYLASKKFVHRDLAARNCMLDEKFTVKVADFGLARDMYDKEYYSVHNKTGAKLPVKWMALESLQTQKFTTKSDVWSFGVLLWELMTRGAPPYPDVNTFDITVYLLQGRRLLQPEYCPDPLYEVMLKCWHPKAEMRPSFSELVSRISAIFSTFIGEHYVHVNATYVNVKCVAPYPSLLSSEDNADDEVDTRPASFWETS

[7] = system: NCI-H1975; assay: Antitumor activity against human NCI-H1975 cells harbouring EGFR L858R/T790M double mutant xenografted in orally dosed athymic Nude-Foxn1nu BALB/c mouse assessed as tumor growth inhibition administered once daily via gavage for 20 days measured twice a week by caliper method; format: functional, organism-based; method in brief: as §2
[8] = system: NCI-H1975; assay: Antitumor activity against human NCI-H1975 cells harbouring EGFR L858R/T790M double mutant xenografted in athymic Nude-Foxn1nu BALB/c mouse assessed as reduction in c-Met expression in tumor lysates administered once daily via oral gavage for 20 days measured on day 20 by Western blot analysis; format: functional; settings: Neoplasm, Lysate; method in brief: as §3
[9] = organism: Homo sapiens; assay: Cell cycle arrest in human CL68 cells harbouring EGFR delE746-A750/T790M mutant assessed as increase in cells accumulation at G2/M phase at 0.4 to 0.8 uM incubated for 48 hrs by propidium iodide based flow cytometry; format: functional
Method in brief: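 Cells plated at 3 × 10^5 per 6-cm dish and left overnight, then treated for 24 h and 48 h. Pellets fixed in 70% ethanol and stained with 40 µg/ml propidium iodide plus 20 µg/ml RNase A, 30 min on ice in the dark. DNA content read on a FACSCalibur flow cytometer.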

[10] = system: Epidermal growth factor receptor (Homo sapiens), P00533 [UNDEFINED MUTATION]; assay: Induction of EGFR E746-A750 deletion/T790M mutant degradation in human CL68 cells assessed as reduction in EGFR expression at 0.2 to 0.6 uM incubated for 48 hrs by Western blot analysis; format: cell-based; method in brief: as §1
[11] = biological target: Hepatocyte growth factor receptor (Homo sapiens) (UniProt P08581); assay: Induction of c-MET degradation in human CL97 cells harbouring EGFR G719A/T790M assessed as reduction in c-Met expression at 0.2 to 0.6 uM incubated for 48 hrs by Western blot analysis; format: cell-based; method in brief: as §1
[12] = biological target: Epidermal growth factor receptor (Homo sapiens) (UniProt P00533); assay: Induction of EGFR degradation in wild type human A549 cells assessed as reduction in EGFR expression 0.2 to 0.6 uM incubated for 48 hrs by Western blot analysis; format: cell-based; method in brief: as §1
[13] = system: Epidermal growth factor receptor (Homo sapiens), P00533 [UNDEFINED MUTATION]; assay: Induction of EGFR E746-A750 deletion mutant degradation in human PC9 cells assessed as reduction in EGFR expression at 0.2 to 0.6 uM incubated for 48 hrs by Western blot analysis; format: cell-based; method in brief: as §1
[14] = system: A549; assay: Antiproliferative activity against wild type human A549 cells assessed as reduction in cell viability incubated for 72 hrs by MTT assay; format: functional, cell-based; settings: A549, 72 h
[15] = system: Epidermal growth factor receptor (Homo sapiens), P00533 [G719A,T790M]; assay: Induction of EGFR G719A/T790M mutant degradation in human CL97 cells assessed as reduction in EGFR expression at 0.2 to 0.6 uM incubated for 48 hrs by Western blot analysis; format: cell-based; method in brief: as §1
[16] = system: Epidermal growth factor receptor (Homo sapiens), P00533 [L858R,T790M]; assay: Induction of EGFR L858R/T790M double mutant degradation in human NCI-H1975 cells assessed as reduction in EGFR expression at 0.2 to 0.6 uM incubated for 48 hrs by Western blot analysis; format: cell-based; method in brief: as §1
[17] = biological target: Hepatocyte growth factor receptor (Homo sapiens) (UniProt P08581); assay: Effect on c-MET degradation in wild type human A549 cells assessed as reduction in c-Met mRNA expression at 0.2 to 0.6 uM incubated for 48 hrs by RT-PCR analysis; format: cell-based
Method in brief: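 Total RNA extracted with TRIzol from H1975 and A549 cells treated at 0.2–0.6 µM. EGFR and c-Met mRNA assessed by RT-PCR.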

[18] = system: NCI-H1975; assay: Antitumor activity against human NCI-H1975 cells harbouring EGFR L858R/T790M double mutant xenografted in athymic Nude-Foxn1nu BALB/c mouse assessed as tumor growth inhibition at 50 mg/kg, po administered once daily via gavage for 20 days measured twice a week by caliper method relative to control; format: functional; settings: 480 h, read-out: TGI

IC50 [1]: 300 nM | Activity [2]: Active | IC50 [4]: 200 nM | Activity [6]: Active | Activity [10]: Active | Activity [11]: Active | Activity [12]: Active | Activity [13]: Active | IC50 [14]: 200 nM | Activity [15]: Active | Activity [16]: Active | Activity [17]: inactive
Structure (SMILES): O=C(Nc1cccc(-c2nc(-c3ccc(NC(=O)c4cccnc4)cc3Cl)no2)c1)Nc1ccc(NC(=O)C2CC2)c(C(F)(F)F)c1
Activity [3]: Non-Toxic | Activity [5]: Dose-dependent effect | TGI [7]: Dose-dependent effect | Activity [8]: Dose-dependent effect | Activity [9]: Active | inhibition in vivo at 50 mg/kg [18]: 29 to 37%
